# An excerpt weighted towards active compounds, which were near 1.2% of everything screened.
# CaV13 ICDI inh: Disruptors of the CACNA1D IQ motif to Ca2+-dependent inactivation inhibitor domain association, primary screening, Förster resonance energy transfer in intact living …. HEK cells, CFP/YFP FRET ICDI-IQ, plate reader, 10 min; percent FRET-ratio fall versus neutral wells. inhibition, % at 12.3 µM. 0.098% of 340,000 active;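 active = mean replicate inhibition of at least 30% and at least 1% of replicates passing that level; inconclusive = only one of the two criteria is met; inactive = neither criterion is met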;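 note: 0% = median of the neutral control wells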
# Efflux pump inh: antifungal efflux pump inhibition, Nile Red retention; S. cerevisiae Candida pump triplex; inhibition, % at 10 µM; 0.44% of 330,000 active;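 active = plate passing quality check with inhibition over a set limit, or well fluorescence over plate mean plus 4 SD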;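 note: Nile Red retained in pooled yeast measured as flow cytometry median fluorescence; 0% = buffer negative control and 100% = Enniatin B positive control; higher means more Nile Red kept so more efflux inhibition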
# FN deposit inh: fibronectin deposition inhibition | AH1F fibroblasts, Alexa488-fibronectin deposition fluorescence, overnight | inhibition, % at 12.6 µM | 0.086% of 350,000 active | AID 743247;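 active = mean inhibition across replicates of 30% or more, regardless of how many single replicates reach that level; inconclusive = mean under 30% yet at least half of replicates reach 30%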;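 note: positive control wells lacked labelled fibronectin entirely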
#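 Assay system: AH1F fibroblasts / Quantity: 10000 cells per well / Medium: DMEM plus 2% serum, read in PBS / Reagent: labelled fibronectin 24 nM / Dosing: single dose, pinned / Times: 1 h cell attachment, overnight exposure to compound and label / Signal: fluorescence, ex 485 nm, em 525 nm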
# SR-BI DiI inh: mouse SR-BI HDL lipid transfer inhibition | inhibition, % at 12.5 µM | ldlA[mSR-BI] CHO cells, DiI-HDL uptake fluorescence, 3 h | Q61009 | 0.96% of 320,000 active;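 active = mean replicate inhibition of at least 70% and a set share of replicates each scoring 70 or more; inconclusive = meets just one of the two criteria; inactive = fails both criteria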;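 note: 0% = median of neutral control wells and 100% = median of positive control wells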
# Target sequence (Q61009 whole entry, looked up): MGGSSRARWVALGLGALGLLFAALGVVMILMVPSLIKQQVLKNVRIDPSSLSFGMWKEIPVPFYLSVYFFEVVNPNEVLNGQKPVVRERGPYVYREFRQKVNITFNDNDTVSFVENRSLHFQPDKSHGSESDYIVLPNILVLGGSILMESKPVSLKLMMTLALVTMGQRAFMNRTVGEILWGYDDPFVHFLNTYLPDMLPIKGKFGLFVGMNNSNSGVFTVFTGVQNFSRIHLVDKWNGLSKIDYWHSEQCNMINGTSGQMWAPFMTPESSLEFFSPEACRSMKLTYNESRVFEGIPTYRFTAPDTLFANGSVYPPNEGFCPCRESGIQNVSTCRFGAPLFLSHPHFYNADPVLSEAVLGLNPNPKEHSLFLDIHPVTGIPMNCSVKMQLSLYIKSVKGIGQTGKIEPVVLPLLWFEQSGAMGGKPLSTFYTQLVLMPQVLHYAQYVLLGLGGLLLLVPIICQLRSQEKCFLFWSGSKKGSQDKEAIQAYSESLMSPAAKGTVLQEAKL
# SR-BI DiI-HDL act: SR-BI HDL lipid transfer activation | CHO ldlA[mSR-BI] cells, DiI-HDL uptake fluorescence, 3 h; 100 = double the neutral-control signal | activation, % at 12.5 µM | 0.096% of 320,000 active | AID 504775;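 active = mean replicate activation of at least 60% and every replicate at or above 60%; inconclusive = mean or all-replicate condition met, but not both; inactive = mean below 60% and not all replicates reaching 60%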;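 note: 0% = median plate neutral-control signal and 100% = twice that signal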
#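 system = CHO ldlA[mSR-BI] cells, LDL receptor-null, SR-BI overexpressing | medium = Ham's F12 with 0.5% BSA, HEPES 25 mM, pH 7.4 | probe or stimulus = DiI-HDL 10 µg/mL | compound dosing = single-point compound dose | incubation = compound exposure 3 h, 37 °C | technique = DiI fluorescence, bottom read | read-out = cell-associated DiI fluorescence as measure of HDL uptake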
# DiI quencher: quenches DiI-HDL fluorescence, an SR-BI assay artifact. shares compounds with SR-BI DiI inh. AC50, µM (top dose mostly 35 µM), for the others: at the top dose activity change, negative = quenching. cell-free DiI-HDL fluorescence quenching, 30 min. 20% of 470 active;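 active = quenching, a falling signal, with AC50 below a set limit tied to the top valid dose, actives reach about 32 µM in these data; inconclusive = no clear call, values can overlap the other calls; inactive = rising signal, and the rest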
# The depositor's hits bear a star; ? = inconclusive; . = no result shown.
SMILES,CaV13 ICDI inh,Efflux pump inh,FN deposit inh,SR-BI DiI inh,SR-BI DiI-HDL act,DiI quencher
COCCCN(C(=O)c1ccco1)c1nc(-c2ccc(OC)cc2)cs1,-5,0,-2,111*,-111,-1%
CO[C@H]1CN(C)C(=O)c2ccc(NC(=O)C3CC3)cc2OC[C@@H](C)N(C(=O)C2CCCCC2)C[C@@H]1C,.,.,-12,.,.,.
OC1CCN(c2cc(-c3ccccc3)nc3cc(-c4ccc(F)cc4)nn23)CC1,2,0,-5,72*,-72,6%
CCCSC1=N/C(=C/c2ccsc2)C(=O)N1c1ccccc1,-8,3,.,-14,14,.
CC(C)NC(=O)N(C)C[C@@H]1Oc2c(NS(C)(=O)=O)cccc2C(=O)N(C)C[C@H]1C,.,.,8,.,.,.
CCCn1c(=O)[nH]c(=O)c2c1nc(-c1ccc(OC(F)(F)C(F)C(F)(F)F)cc1)n2CCOC (configuration not stated),-5,0,.,75*,-75,-1%
CCOC(=O)N1CCN(CC(O)COC2CC(C)CCC2C(C)C)CC1 (configuration not stated),-5,0,.,78*,-78,-4%
O=C(O)c1cc([N+](=O)[O-])ccc1N1CCCCC1,-4,0,-1,-55,55,.
Cc1ccccc1-c1nc(CS(=O)CC(=O)NC2CCCC2)c(C)o1 (configuration not stated),-2,0,5,-18,18,.
COc1ccccc1CNC(=O)C1CCN(C(=O)c2sccc2-n2cccc2)CC1,-4,0,6,?,-71,-2%
COc1ccccc1N(C(=O)CN1C(=O)c2ccccc2S1(=O)=O)C(C(=O)NCC1CCCO1)c1ccc(F)cc1 (configuration not stated),-2,2,2,41,-41,.
CO[C@H]1CN(C)C(=O)c2cc(NS(=O)(=O)c3ccc(Cl)cc3)ccc2OC[C@H](C)NC[C@H]1C,.,.,4,.,.,.
O=C(NCc1cccc(F)c1)C1CCN(C(=O)c2sccc2-n2cccc2)CC1,-6,0,-4,50,-50,.
O=C(N/N=C/c1ccc(F)cc1)c1ccccc1,-4,0,-4,-3,3,.
CCC(=O)N[C@@H]1C=C[C@@H](CC(=O)NCC2CC2)O[C@@H]1CO,.,.,-5,.,.,.
O=C(Nc1ncc(Cc2cccc(C(F)(F)F)c2)s1)c1ccc(-c2cccc([N+](=O)[O-])c2)o1,-5,0,0,51,-51,-10%
COc1ccccc1C(=O)Nc1ccc2c(c1)OC[C@H](C)N(C(C)=O)C[C@H](C)[C@H](OC)CN(C)C2=O,.,.,8,.,.,.
Cc1ccc(OCC(=O)NNC(=O)C2CCN(c3ncnc4sc(C)c(C)c34)CC2)cc1,-6,0,-7,80*,-80,3%
Cc1ccc(S(=O)(=O)N2C[C@H](O)COC[C@H]3O[C@@H](CC(=O)N[C@@H]4CCN(Cc5ccccc5)C4)CC[C@@H]32)cc1,.,.,-5,.,.,.
C/C=C/c1ccc([C@H]2[C@H](CO)N(S(=O)(=O)Cc3ccccc3)C23CN(C(=O)C2CC2)C3)cc1,.,.,3,.,.,.
Cc1noc(C)c1S(=O)(=O)Nc1ccc2c(c1)C(=O)N([C@H](C)CO)C[C@@H](C)[C@H](CN(C)C(=O)Nc1ccc(F)cc1)O2,.,.,-1,.,.,.
CCNC(=O)C[C@@H]1CC[C@@H]2[C@H](COc3ccc(NC(=O)c4cccs4)cc3C(=O)N2C)O1,.,.,4,.,.,.
COc1ccc(CCNC(=O)/C=C\c2ccccc2)cc1OC,-4,0,11,17,-17,.
O=C(COC(=O)c1cccs1)NCCN1C(=O)CSC1=O,-6,0,4,-21,21,.
CCOC(=O)Nc1nc(-c2ccccc2)c(C(=O)c2ccccc2)s1,-5,0,.,75*,-75,-2%
SMILES,CaV13 ICDI inh,Efflux pump inh,FN deposit inh,SR-BI DiI inh,SR-BI DiI-HDL act,DiI quencher
COc1ccc(OC)c(CN2CCN(C(=O)c3ccc(S(=O)(=O)Nc4ccccc4F)cc3)CC2)c1,-2,-1,-3,58,-58,.
CCOC(=O)C1=C(C)N=c2s/c(=C\c3ccc(O)c([N+](=O)[O-])c3)c(=O)n2C1c1ccccc1OC (configuration not stated),-2,1,-9,14,-14,.
COCCCNc1nc2c(-c3cccc(C)c3)nnn2c2ccccc12,-3,0,8,103*,-103,10%
O=C(C[C@H]1CC[C@@H](NC(=O)c2ccccc2)[C@H](CO)O1)NCc1ccncn1,.,.,0,.,.,.
COc1ccc(S(=O)(=O)Nc2cccc3c2O[C@@H](CN(C)C(=O)NC2CCCCC2)[C@@H](C)CN([C@@H](C)CO)C3=O)cc1,.,.,1,.,.,.
Cc1ccc(NS(=O)(=O)c2ccc(C(=O)NNC(=O)c3ccccc3O)cc2)cc1,-6,0,4,120*,-120,0.46µM*
COc1ccc(CCNC(=O)c2ccc3c(c2)N(Cc2ccc(C)cc2)CCS3)cc1OC,.,0,.,75*,-75,-10%
Cc1ccc(C(C(=O)NC(C)(C)C)N(Cc2cccs2)C(=O)c2ccc3c(c2)OCCO3)cc1 (configuration not stated),-2,0,12,-12,12,3%
O=C(NCCc1ccccc1)C1CCN(C(=O)c2sccc2-n2cccc2)CC1,-3,0,0,81*,-81,-6%
Cc1cc(S(=O)(=O)NC[C@H]2O[C@@H](n3cnc4c(N)ncnc43)[C@H](O)[C@@H]2O)c(C)s1,-6,0,2,-1,1,.
CC(=O)Oc1ccc(C(=O)Nc2cc(NC(=O)c3ccc(OC(C)=O)cc3)cc(C(=O)NC(C)(C)C)c2)cc1,-14,-1,1,22,-22,6%
O=C1[C@@H]2Cc3c([nH]c4ccccc34)C(c3cccc([N+](=O)[O-])c3)N2C(=O)CN1CCCO (some centres not stated),-3,0,8,82*,-82,-16%
O=C(N[C@@H]1C/C=C\C[C@H](CC(=O)N(CCO)Cc2ccccc2)C(=O)NC[C@@H](c2ccccc2)OC1=O)OCC1c2ccccc2-c2ccccc21,-4,0,-3,85*,-85,1%
Cc1cc(C)cc(N2CN=C3SCC(=O)N3C2)c1,-7,0,.,?,-71,-3%
CC(=O)N(C)C[C@@H]1Oc2c(NC(=O)NC(C)C)cccc2C(=O)N(C)C[C@H]1C,.,.,0,.,.,.
CC(C)NC(=O)N(C)C[C@@H]1OCCCC[C@H](C)Oc2ccc(NC(=O)NC3CCCCC3)cc2C(=O)N([C@@H](C)CO)C[C@H]1C,.,.,-12,.,.,.
CO[C@H]1CN(C)C(=O)c2ccc(NC(C)=O)cc2OC[C@H](C)N(Cc2ccccc2C(=O)O)C[C@@H]1C,.,.,8,.,.,.
CCc1cnc(N2[C@H](CO)[C@@H](c3ccc(C#CCC4CCCC4)cc3)[C@@H]2C#N)s1,.,.,5,.,.,.
N#Cc1sc2nc(C3CC3)cc(-c3ccc(Cl)cc3)c2c1N,-8,0,-11,?,-71,1%
COc1ccc(-c2csc(NCCc3nc4cc(Cl)c(N5CCCCC5)cc4n3CCOCCO)n2)cc1,-12,0,5,83*,-83,13µM*
